Test [1] deals with DOT1L. To be noted: read-out: in vitro IC50 on DOT1L; cited from earlier work.
Test [2] deals with T1, GLP (Homo sapiens, UniProt Q9H9B1).
T1 sequence (Q9H9B1 982-1266): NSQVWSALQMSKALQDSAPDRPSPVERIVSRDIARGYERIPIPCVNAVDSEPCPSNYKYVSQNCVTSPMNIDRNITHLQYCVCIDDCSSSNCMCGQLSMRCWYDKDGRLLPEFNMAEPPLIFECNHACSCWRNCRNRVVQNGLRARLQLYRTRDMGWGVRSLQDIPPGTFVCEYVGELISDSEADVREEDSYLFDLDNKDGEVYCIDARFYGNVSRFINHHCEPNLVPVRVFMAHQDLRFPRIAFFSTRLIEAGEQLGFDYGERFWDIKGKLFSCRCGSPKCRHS
Briefly: Filter-paper methylation assay, IC50 against GLP. The class given is biochemical. The settings on record: read-out: IC50 for GLP. The method in brief:
(§1)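 Radiometric filter-paper assay: the methyl group from [3H-Me]-SAM is transferred to a peptide substrate, the peptide is captured by filter binding, and radioactivity is counted by scintillation. For SETD2, both SAM and peptide were below their Km. IC50 was obtained by fitting percent inhibition against inhibitor concentration.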

Test [3] addresses T2, SETD2 (Homo sapiens, UniProt Q9BYW2).
T2 sequence (Q9BYW2 1347-1711): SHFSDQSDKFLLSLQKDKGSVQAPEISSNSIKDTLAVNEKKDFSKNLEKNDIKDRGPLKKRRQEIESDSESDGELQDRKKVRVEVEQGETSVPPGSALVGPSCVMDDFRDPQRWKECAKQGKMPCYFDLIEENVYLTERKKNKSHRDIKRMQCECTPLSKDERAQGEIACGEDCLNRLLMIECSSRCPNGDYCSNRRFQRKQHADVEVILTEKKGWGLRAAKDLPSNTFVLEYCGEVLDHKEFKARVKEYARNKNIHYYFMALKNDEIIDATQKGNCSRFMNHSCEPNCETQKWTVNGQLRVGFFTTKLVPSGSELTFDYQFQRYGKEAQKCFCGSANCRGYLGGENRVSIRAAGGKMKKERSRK
Briefly: Kinetics analysis of SETD2-catalyzed methylation. The class given is biochemical.

For test [4], the target named is PRMT1 (Homo sapiens, UniProt Q99873). Kind of test: Filter-paper methylation assay, IC50 against PRMT1. It counts as biochemical. The settings on record: read-out: IC50 for PRMT1. The method, boiled down:
as §1

Test [5] has as its target T3, G9a (Homo sapiens, UniProt Q96KQ7).
T3 sequence (Q96KQ7 913-1193): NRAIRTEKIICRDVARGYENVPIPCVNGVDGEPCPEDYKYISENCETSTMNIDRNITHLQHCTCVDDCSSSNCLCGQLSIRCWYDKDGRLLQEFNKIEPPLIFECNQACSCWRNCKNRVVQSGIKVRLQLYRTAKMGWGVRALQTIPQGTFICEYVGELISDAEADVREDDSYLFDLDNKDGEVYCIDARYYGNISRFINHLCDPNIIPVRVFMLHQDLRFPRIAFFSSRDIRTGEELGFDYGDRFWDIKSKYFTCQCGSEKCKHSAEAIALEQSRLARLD
Briefly: Filter-paper methylation assay, IC50 against G9a. The class given is biochemical. To be noted: read-out: IC50 for G9a.

For test [6], the target named is T4, SET8 (Homo sapiens, UniProt Q9NQR1).
T4 sequence (Q9NQR1 232-393 limits assumed): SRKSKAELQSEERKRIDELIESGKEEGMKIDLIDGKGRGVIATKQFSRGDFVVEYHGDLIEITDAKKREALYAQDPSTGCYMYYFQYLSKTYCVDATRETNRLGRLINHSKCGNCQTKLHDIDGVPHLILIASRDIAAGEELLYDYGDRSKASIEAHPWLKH
Kind of test: Filter-paper methylation assay, IC50 against SET8. The class given is biochemical. To be noted: read-out: IC50 for SET8. The method in brief: as §1

The target of test [7] is T2, SETD2. Briefly: Filter-paper methylation assay with [3H-Me]-SAM, IC50 against SETD2. It counts as biochemical. The settings on record: for preference to SETD2 over other examined methyltransferases: panel of 15 human methyltransferases. The method in brief: as §1
The target of test [8] is T5, CARM1 (Homo sapiens, UniProt Q86X55).
T5 sequence (Q86X55 19-608): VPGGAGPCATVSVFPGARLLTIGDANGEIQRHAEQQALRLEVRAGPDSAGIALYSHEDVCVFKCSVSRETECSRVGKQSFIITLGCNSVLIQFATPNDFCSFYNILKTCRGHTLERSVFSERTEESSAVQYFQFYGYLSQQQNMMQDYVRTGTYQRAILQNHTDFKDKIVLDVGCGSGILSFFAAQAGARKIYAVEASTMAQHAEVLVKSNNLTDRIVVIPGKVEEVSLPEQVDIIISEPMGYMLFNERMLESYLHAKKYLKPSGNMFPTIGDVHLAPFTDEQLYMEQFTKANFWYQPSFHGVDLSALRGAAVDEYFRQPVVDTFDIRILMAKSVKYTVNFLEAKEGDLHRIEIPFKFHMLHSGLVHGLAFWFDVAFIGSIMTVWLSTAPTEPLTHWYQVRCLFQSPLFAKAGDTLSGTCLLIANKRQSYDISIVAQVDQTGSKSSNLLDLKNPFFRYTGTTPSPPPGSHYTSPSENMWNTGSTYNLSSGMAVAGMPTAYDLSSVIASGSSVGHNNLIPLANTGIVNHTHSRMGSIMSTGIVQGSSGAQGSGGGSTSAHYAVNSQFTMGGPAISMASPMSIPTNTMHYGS
Kind of test: Filter-paper methylation assay, IC50 against CARM1. The class given is biochemical. To be noted: read-out: IC50 for CARM1.

Test [9] deals with T6, SET7/9 (Homo sapiens, UniProt Q8WTS6).
T6 sequence (Q8WTS6 1-366): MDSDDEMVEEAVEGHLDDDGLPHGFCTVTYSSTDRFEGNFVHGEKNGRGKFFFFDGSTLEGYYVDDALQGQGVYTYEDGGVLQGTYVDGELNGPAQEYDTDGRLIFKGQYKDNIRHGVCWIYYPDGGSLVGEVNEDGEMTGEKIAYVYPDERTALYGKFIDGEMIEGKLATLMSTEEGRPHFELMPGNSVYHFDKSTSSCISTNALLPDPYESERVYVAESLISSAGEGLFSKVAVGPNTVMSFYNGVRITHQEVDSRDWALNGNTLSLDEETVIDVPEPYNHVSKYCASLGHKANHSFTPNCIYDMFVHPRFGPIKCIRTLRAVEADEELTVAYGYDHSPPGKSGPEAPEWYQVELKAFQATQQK
Briefly: Filter-paper methylation assay, IC50 against SET7/9. It counts as biochemical. The method in brief: as §1

Test [10] relates to SUV39H2. Kind of test: Filter-paper methylation assay, potency against SUV39H2. It counts as biochemical, human. The method, boiled down: as §1

For orientation: Km means the concentration of substrate that gives half-maximal velocity.

PRMT1, sequence (Q99873 10-352 isoform Q99873-3): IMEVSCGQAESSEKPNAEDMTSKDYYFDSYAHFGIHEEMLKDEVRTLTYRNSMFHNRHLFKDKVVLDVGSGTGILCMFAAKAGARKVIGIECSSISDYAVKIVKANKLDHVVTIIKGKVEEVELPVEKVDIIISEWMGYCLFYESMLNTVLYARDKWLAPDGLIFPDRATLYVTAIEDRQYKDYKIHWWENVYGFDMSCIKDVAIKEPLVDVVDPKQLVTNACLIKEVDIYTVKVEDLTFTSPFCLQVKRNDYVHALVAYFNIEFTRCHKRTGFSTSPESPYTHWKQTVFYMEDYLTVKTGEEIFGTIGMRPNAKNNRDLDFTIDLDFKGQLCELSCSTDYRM

On to `CC(C)N(CCCNC(=O)Nc1ccc(C(C)(C)C)cc1)C[C@H]1O[C@@H](n2ccc3c(N)ncnc32)[C@H](O)[C@@H]1O` [EPZ004777], for which, in test [1], the IC50 was […].
Take `CCCNC(CCC(N)C(=O)O)C[C@H]1O[C@@H](n2cnc3c(N)ncnc32)[C@H](O)[C@@H]1O` (stereo partly shown) [3c, N-propyl sinefungin]: the IC50 in test [2] is > 100000 nM; in test [3] (read-out: calculated IC50 against SETD2, calculated from kinetic constants) it was 600 nM; in [4] it was 9500 ± 400 nM; in [5], > 100000 nM; in test [6], > 100000 nM; in [8] it was 2960 ± 300 nM. Further, in test [9] (read-out: IC50 for SET7/9), the IC50 was 2200 ± 400 nM. Besides, in test [3], the “enhancement of Kd by presence of SETD2's substrate” value was 8 fold. In [3] (factor by which binding of inhibitor or substrate affects binding of the other), the β is 0.12 ± 0.01. Further, the Kd in test [3] (read-out: βKd to bind SETD2, presence of substrate) amounted to 43 ± 4 nM. For the same compound, in [3] (varied inhibitor, fixed SAM (0.8 μM)), the “mechanism of inhibition versus peptide substrate” value is reported as “noncompetitive”. Also, the “mechanism of inhibition versus SAM cofactor” value in test [3] (varied inhibitor, fixed substrate (4 μM)) is given as “competitive”. For the same compound, the “preference to SETD2 over other examined methyltransferases” value in test [7] is on record as 2~200 fold.
As to `C[S+](CC[C@H](N)C(=O)[O-])C[C@H]1O[C@@H](n2cnc3c(N)ncnc32)[C@H](O)[C@@H]1O` (stereo partly shown) [SAM, S-adenosylmethionine, reference compound], in test [3] (read-out: Km,SAM of SETD2, absence of Pr-SNF), the Michaelis-Menten constant (Km) turned out to be 1.21 ± 0.05 µM.
In the case of `Nc1ncnc2c1ncn2[C@@H]1O[C@H](C[C@H](CC[C@H](N)C(=O)O)NCc2ccccc2)[C@@H](O)[C@H]1O` [3d, N-benzyl sinefungin], in test [10], the “drop in potency from 3c to 3d on SUV39H2” value is reported as 10~50 fold. In addition, the “potency against SETD2 relative to sinefungin 2, 3a and 3b” value in test [7] (fold higher potency) is recorded as “more than 10 fold”. In addition, in test [7], the “preference to SETD2 over other examined methyltransferases” value was 10~100 fold. Further, in test [9], the “drop in potency from 3c to 3d on SET7/9” value is given as 10~50 fold.

The values above are taken from article PMC3504124 (Journal of the American Chemical Society, 2012).
